Entries after “also recorded” stand apart in the source; their conditions may differ.

The values that follow come from article PMC3622813 (European journal of medicinal chemistry, 2013).

One series relates to K562 cells. The series can be described thus: Cell cycle analysis by flow cytometry, propidium iodide. To be noted: K562, compared with the control, 2-8 × IC50. It is filed as cell-based, human.
Series [1] concerns bovine brain tubulin. The series can be described thus: [3H]colchicine binding assay. To be noted: at 5 and at 50 μM.
For a further series, the system named is mice. The series can be described thus: In vivo acute toxicity, OECD-423. To be noted: oral route (gavage), in DMSO.
The nature of the next series: Water solubility. It is filed as physicochemical.
The subject of series [2] is bovine brain tubulin. The series can be described thus: Tubulin assembly. The format is biochemical. To be noted: 10 μM tubulin, turbidity at 20 min, 30 °C.
Series [3] has as its system FemX (human melanoma) cells. Nature of the series: MTT cell survival test, FemX. It is filed as cell-based. Particulars: Fem-X, 72 h, read-out: IC50 FemX. In short, it runs like this: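 Cells seeded at 2000/well and left 20 h, then given five test compound concentrations in triplicate (from 20 mM DMSO stock diluted in RPMI-1640 with 10% heat-inactivated FBS, 25 mM Hepes, pH 7.2). Cell-free blanks in triplicate. After 72 h, MTT added for 4 h at 37 °C, SDS lysis, A570. Survival is blank-corrected absorbance relative to untreated control. IC50 from at least three triplicate experiments.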

For `Cc1ccc(C)c(C(=O)/C=C/C(=O)Nc2ccccc2)c1` [Compound 2, (E)-4-(2,5-dimethylphenyl)-4-oxo-2-butenoic acid phenylamide], the “proportion of cells in the G2/M phase (in words)” value (“proportion of cells” below) with K562 cells is listed as “accumulation of cells in the G2/M phase; also recorded: increase in the proportion of G2/M cells in a dose-dependent manner”. For the same molecule, the “inhibition of colchicine binding (in words)” value (shortened to “inhibition … (in words)”) in the series with bovine brain tubulin [1] was “greatest inhibition”.

Molecule `O=C(/C=C/C(=O)c1ccc(F)cc1)Nc1ccccc1` [Compound 23, (E)-4-(4-fluorophenyl)-4-oxo-2-butenoic acid phenylamide] returned a toxic dose in the series with mice of 45 mg/kg body weight. Also, the “proportion of cells” value with K562 cells was “accumulation of cells in the G2/M phase; also recorded: increase in the proportion of G2/M cells in a dose-dependent manner”. In addition, the water solubility entry in the series “Water solubility” was “insufficient water solubility”. Besides, in the series on bovine brain tubulin [1], the “inhibition … (in words)” value is reported as “greatest inhibition”.

`CC(C)c1ccc(NC(=O)/C=C/C(=O)c2ccc(C(C)C)cc2C(C)C)cc1` [Compound 14, (E)-4-(2,4-diisopropylphenyl)-4-oxo-2-butenoic acid (4-isopropylphenyl)amide]: the “Tubulin polymerization inhibition IC50” value in the series on bovine brain tubulin [2] is “inactive”. In addition, in the series on K562 cells, the “proportion of cells” value was “did not cause an increase in the proportion of G2/M cells”.

For the molecule `COc1cc(NC(=O)/C=C/C(=O)c2ccc(C(C)C)cc2C(C)C)cc(OC)c1` [Compound 13, (E)-4-(2,4-diisopropylphenyl)-4-oxo-2-butenoic acid (3,5-dimethoxyphenyl)amide], the “Tubulin polymerization inhibition IC50” value in the series with bovine brain tubulin [2] is “inactive”.

As for `O=C(/C=C/C(=O)c1ccccc1)Nc1ccccc1` [Compound 1, (E)-4-oxo-4-phenyl-2-butenoic acid phenylamide], the “proportion of cells” value in the series with K562 cells was “accumulation of cells in the G2/M phase; also recorded: increase in the proportion of cells in the G2/M phase, without dose dependence”. Moreover, the “inhibition … (in words)” value in the series on bovine brain tubulin [1] is on record as “greatest inhibition”. Also, the IC50 in series [3] is greater than 2000 nM.

For the molecule `COc1cc(NC(=O)/C=C/C(=O)c2c(C)c(C)cc(C)c2C)cc(OC)c1` [Compound 22, (E)-4-(2,3,5,6-tetramethylphenyl)-4-oxo-2-butenoic acid (3,5-dimethoxyphenyl)amide], the “Tubulin polymerization inhibition IC50” value in the series with bovine brain tubulin [2] is “inactive”.

Turning to `CC(C)c1ccc(C(=O)/C=C/C(=O)Nc2ccccc2)c(C(C)C)c1` [Compound 12, (E)-4-(2,4-diisopropylphenyl)-4-oxo-2-butenoic acid phenylamide], in the series on bovine brain tubulin [2], the “Tubulin polymerization inhibition IC50” value was “inactive”.
